Measurements pooled from the literature.
Lines come from different studies, so protocols differ.
Target: Mitogen-activated protein kinase kinase kinase 9 (MAP3K9, Homo sapiens, UniProt P80192)

`c1cnn2ncc(-c3ccnc(N4CCC45COC5)n3)c2c1` gave a remaining binding of 85% (binding; 1 µM).
`Cc1cc(C)c(-n2ccn3nc(-c4cccnc4)cc23)cc1NC(=O)c1cc(C#N)cc(S(F)(F)(F)(F)F)c1` has a remaining binding of 79.5% (cell-free assay, competition with immobilised ligand; 0.1 µM).
The remaining binding of `C[C@@H]1CCN(c2nccc(-c3cnn4ncccc34)n2)C1` is reported as 100% (binding; 1 µM).
With `C[C@@H](c1cccc(C#N)c1)n1cc(Cl)cc(C(N)=O)c1=N` the remaining binding was 100% (cell-free assay, competition with immobilised ligand; 1 µM).
`CN(CCCC(F)(F)F)c1nccc(-c2cnn3ncccc23)n1` gave a remaining binding of 88% (binding; 1 µM).
`CCCCN(CCCC)C(=O)CN1C[C@@H](c2cc(OC)c3c(c2)OCO3)[C@H](C(=O)O)[C@H]1CC(C)(C)CCC` has a remaining binding of 98.8% (cell-free assay, competition with immobilised ligand; 1 µM).
The remaining binding of `CN(C)c1ncc(F)c(-c2cnn3ncccc23)n1` is reported as 100% (binding; 1 µM).
The remaining binding of `Nc1c(C(=O)NCc2ccc(C(=O)NCCCC3CCCCC3)cc2)cnn1-c1ccccc1` is reported as 96% (cell-free assay, competition with immobilised ligand; 0.1 µM).
With `CN(c1nccc(-c2cnn3ncccc23)n1)C1CC1` the remaining binding was 85% (binding; 1 µM).
For `COc1ncc2cc3ccccc3nc2c1C#N`, the remaining binding was 97% (cell-free assay, competition with immobilised ligand; 5 µM).
`CO[C@@H](C)c1c(Nc2ccc([C@@H](N(C)C(=O)C3CCS(=O)(=O)CC3)C(F)(F)F)cc2)cnc2cc(Cl)nn12` has a remaining binding of 81% (cell-free assay, competition with immobilised ligand; 1 µM).
`CC1CCCN1c1nccc(-c2cnn3ncccc23)n1` (stereo not shown) gave a remaining binding of 100% (binding; 1 µM).
With `CCN1CCN(Cc2ccc(C(=O)Nc3ccc(C)c(Oc4ccc5c(c4)CC(=O)N5)c3)cc2C(F)(F)F)CC1` the remaining binding was 100% (binding, competition with immobilised ligand; 1 µM).
`C[C@@H]1CN(c2ccc3ncc(-c4ccc5[nH]nc(C6CC6)c5c4)n3n2)C[C@H](C)O1` has a remaining binding of 100% (binding, competition with immobilised ligand; 0.5 µM).
For `COc1cnc(Nc2cccc(S(N)(=O)=O)c2)nc1N1CCN(c2ccccc2)CC1`, the remaining binding was 73% (binding, competition with immobilised ligand; 1 µM).
`Nc1ncc2c(n1)-c1c([nH]c3ccc(C#CC4CC4)cc13)CCCC2` gave a remaining binding of 100% (binding, competition with immobilised ligand; 1 µM).
With `C=CC(=O)N1CCC(C(=O)NCC(=O)N2CCN(c3nc(-c4cnc(N)nc4C(F)F)nc(N4CCOCC4)n3)CC2)CC1` the remaining binding was 96% (binding, competition with immobilised ligand; 1 µM).
`O=C(c1ccc(Nc2nccc(-c3cc4ccccc4s3)n2)cc1)N1CCC(N2CCCC2)CC1` gave a remaining binding of 27% (binding, competition with immobilised ligand; 1 µM).
The remaining binding of `O=C(NS(=O)(=O)c1ccc(NCC2CCOCC2)c([N+](=O)[O-])c1)c1ccc(N2CCN(Cc3ccc(C(F)(F)F)cc3-c3ccc(Cl)cc3)CC2)cc1Oc1cnc2[nH]ccc2c1` is reported as 100% (cell-free assay, competition with immobilised ligand; 1 µM).
`CNC(=O)[C@@H]1CC[C@@H](n2c(-c3ccc4cnccc4c3)nc3ccc(C(=O)NCc4cccc(C(N)=O)c4)cc32)C1` has a remaining binding of 100% (binding, competition with immobilised ligand; 1 µM).
`COc1cc(-c2cn(C3CCc4c(F)cccc4N(CC(F)(F)F)C3=O)nn2)ccc1-n1cnc(C)c1` (stereo not shown) has a remaining binding of 100% (cell-free assay, competition with immobilised ligand; 1 µM).
`O=C(NCCCN1CCOCC1)c1ccc(Nc2ncc(Cl)c(-c3ccc(Cl)s3)n2)cc1` has a remaining binding of 11% (binding, competition with immobilised ligand; 1 µM).
`CN(C)c1nccc(-c2cnc3ncccn23)n1` has a remaining binding of 65% (binding; 1 µM).
For `O=C(Nc1c[nH]nc1C(=O)NC1CCNCC1)c1cc(F)cc(F)c1`, the remaining binding was 100% (binding, competition with immobilised ligand; 1 µM).
The remaining binding of `O=C(c1ccc(Nc2ncc(Cl)c(-c3ccc(Cl)s3)n2)cc1)N1CCC(N2CCCC2)CC1` is reported as 8.9% (binding, competition with immobilised ligand; 1 µM).
